Measurements published in ChEMBL document CHEMBL1629575, “Clinical outcomes, safety, and pharmacokinetics of OPT-80 in a phase 2 trial with patients with Clostridium difficile infection” (Antimicrob Agents Chemother, 2009).
Converted amounts (≈) assume the structure as drawn.

What was measured:
[1] = test system: Clostridioides difficile; experiment: Antimicrobial activity against Clostridium difficile; type: functional
[2] = test system: Plasma; experiment: Drug level in clostridium difficile infected patient plasma assessed as OP-1118 metabolite level at 400 […], po every 12 hrs for 10 days by RP-HPLC/MS; type: ADME, organism-based; design: route oral; settings: human, in vivo
Procedure, shortened: (§1)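 Plasma was sampled 0.5 h before and 2 h after dosing on the first and last days of the 10-day oral regimen. Samples were methanol-acetic acid precipitated with OP-1393 internal standard, C18 solid-phase extracted, and analysed by RP-HPLC (40°C column) with tandem quadrupole MS. Assay range was 5 to 1,000 ng/ml for parent and OP-1118.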

[3] = Drug level in clostridium difficile infected patient feces assessed as OP-1118 metabolite level at 100 […], po every 12 hrs for 10 days by RP-HPLC/MS; type: ADME, organism-based; design: route oral; settings: human, in vivo
Procedure, shortened: (§2)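 The complete 24-h stool output was collected on day 10 (or the final dosing day if treatment stopped early) and frozen at −80°C. Stool was homogenized in acetonitrile-acetic acid, diluted with acetonitrile, spiked with OP-1393 internal standard, and analysed by RP-HPLC-MS/MS. The assay standard range for parent was 10 to 2,000 ng/ml. Results are reported as mean ± SD in μg/g.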

[4] = test system: Plasma; experiment: Drug level in clostridium difficile infected patient plasma assessed as OP-1118 metabolite level at 100 […], po every 12 hrs for 10 days by RP-HPLC/MS; type: ADME, organism-based; design: route oral; settings: human, in vivo; procedure, shortened: as §1
[5] = Drug level in clostridium difficile infected patient feces assessed as OP-1118 metabolite level at 400 […], po every 12 hrs for 10 days by RP-HPLC/MS; type: ADME, organism-based; design: route oral; settings: human, in vivo; procedure, shortened: as §2
[6] = Drug level in clostridium difficile infected patient feces assessed as OP-1118 metabolite level at 200 […], po every 12 hrs for 10 days by RP-HPLC/MS; type: ADME, organism-based; design: route oral; settings: human, in vivo; procedure, shortened: as §2
[7] = test system: Plasma; experiment: Drug level in clostridium difficile infected patient plasma assessed as OP-1118 metabolite level at 200 […], po every 12 hrs for 10 days by RP-HPLC/MS; type: ADME, organism-based; design: route oral; settings: human, in vivo; procedure, shortened: as §1
[8] = test system: Clostridioides difficile; experiment: Antimicrobial activity against Clostridium difficile infected in patient assessed as resolution of diarrhea on day 10 at 100 […], po every 12 hrs for 10 days; type: functional
Procedure, shortened: (§3)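 Open-label randomized phase 2 trial in mild to moderate CDI patients, oral dosing over a 10-day regimen. Resolution of diarrhea was defined as the first day with one or two non-watery, non-loose stools in 24 h, sustained through treatment up to study day 10. Time to resolution was counted from the first dose.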

[9] = test system: Clostridioides difficile; experiment: Antimicrobial activity against Clostridium difficile infected in patient assessed as recurrence of diarrhea within 6 weeks after treatment at 400 mg/kg, po every 12 hrs for 10 days; type: functional
[10] = test system: Clostridioides difficile; experiment: Antimicrobial activity against Clostridium difficile infected in patient assessed as percentage of patient require no further treatment at 400 […], po every 12 hrs for 10 days; type: functional
Procedure, shortened: (§4)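 Phase 2 open-label randomized dose-ranging trial; adults with mild to moderate CDI (primary episode or first relapse, positive toxin by EIA or cytotoxicity assay), oral dosing for 10 days. Clinical failure was defined as the need for additional therapy during the treatment period. Failures underwent C. difficile culture and toxin testing.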

[11] = test system: Clostridioides difficile; experiment: Antimicrobial activity against Clostridium difficile infected in patient assessed as resolution of diarrhea on day 10 at 200 […], po every 12 hrs for 10 days; type: functional; procedure, shortened: as §3
[12] = test system: Plasma; experiment: Drug level in clostridium difficile infected patient plasma at 200 […], po every 12 hrs for 10 days by RP-HPLC/MS; type: ADME, organism-based; design: route oral; settings: human, in vivo; procedure, shortened: as §1
[13] = Drug level in clostridium difficile infected patient plasma at 100 […], po every 12 hrs for 10 days by RP-HPLC/MS; type: ADME, organism-based; design: route oral; settings: human, read-out: Activity; procedure, shortened: as §1
[14] = test system: Clostridioides difficile; experiment: Antimicrobial activity against Clostridium difficile infected in patient assessed as resolution of diarrhea on day 10 at 400 […], po every 12 hrs for 10 days; type: functional; procedure, shortened: as §3
[15] = test system: Clostridioides difficile; experiment: Antimicrobial activity against Clostridium difficile infected in patient assessed as percentage of patient require no further treatment at 100 […], po every 12 hrs for 10 days; type: functional; procedure, shortened: as §4
[16] = test system: Clostridioides difficile; experiment: Antimicrobial activity against Clostridium difficile infected in patient assessed as percentage of patient require further treatment at 400 […], po every 12 hrs for 10 days; type: functional; procedure, shortened: as §4
[17] = Drug level in clostridium difficile infected patient feces at 400 […], po every 12 hrs for 10 days by RP-HPLC/MS; type: ADME, organism-based; design: route oral; settings: human, faeces, read-out: Activity; procedure, shortened: as §2
[18] = Drug level in clostridium difficile infected patient plasma at 400 […], po every 12 hrs for 10 days by RP-HPLC/MS; type: ADME, organism-based; design: route oral; settings: human, read-out: Activity; procedure, shortened: as §1
[19] = test system: Clostridioides difficile; experiment: Antimicrobial activity against Clostridium difficile infected in patient assessed as complete relief of clostridium difficile associated diarrhea symptom in patient at 200 […], po every 12 hrs for 10 days; type: functional
[20] = test system: Clostridioides difficile; experiment: Antimicrobial activity against Clostridium difficile infected in patient assessed as incomplete relief of clostridium difficile associated diarrhea symptom in patient at 100 […], po every 12 hrs for 10 days; type: functional
[21] = test system: Clostridioides difficile; experiment: Antimicrobial activity against Clostridium difficile infected in patient assessed as incomplete relief of clostridium difficile associated diarrhea symptom in patient at 400 […], po every 12 hrs for 10 days; type: functional
[22] = Drug level in clostridium difficile infected patient feces at 100 […], po every 12 hrs for 10 days by RP-HPLC/MS; type: ADME, organism-based; design: route oral; settings: human, faeces, read-out: Activity; procedure, shortened: as §2
[23] = test system: Clostridioides difficile; experiment: Antimicrobial activity against Clostridium difficile infected in patient assessed as clinical failure at 100 […], po every 12 hrs for 10 days; type: functional; procedure, shortened: as §4
[24] = test system: Clostridioides difficile; experiment: Antimicrobial activity against Clostridium difficile infected in patient assessed as recurrence of diarrhea within 6 weeks after treatment at 200 mg/kg, po every 12 hrs for 10 days; type: functional
[25] = test system: Clostridioides difficile; experiment: Antimicrobial activity against Clostridium difficile infected in patient assessed as complete relief of clostridium difficile associated diarrhea symptom in patient at 100 […], po every 12 hrs for 10 days; type: functional
[26] = test system: Clostridioides difficile; experiment: Antimicrobial activity against Clostridium difficile infected in patient assessed as resolving of diarrhea after 10 days at 400 […], po every 12 hrs for 10 days; type: functional; procedure, shortened: as §3
[27] = test system: Clostridioides difficile; experiment: Antimicrobial activity against Clostridium difficile infected in patient assessed as clinical failure at 400 […], po every 12 hrs for 10 days; type: functional; procedure, shortened: as §4
[28] = test system: Clostridioides difficile; experiment: Antimicrobial activity against Clostridium difficile infected in patient assessed as recurrence of diarrhea within 6 weeks after treatment at 100 […], po every 12 hrs for 10 days; type: functional
[29] = test system: Clostridioides difficile; experiment: Antimicrobial activity against Clostridium difficile infected in patient assessed as percentage of patient require further treatment at 100 […], po every 12 hrs for 10 days; type: functional; procedure, shortened: as §4
[30] = test system: Clostridioides difficile; experiment: Antimicrobial activity against Clostridium difficile infected in patient assessed as resolving of diarrhea after 10 days at 200 […], po every 12 hrs for 10 days; type: functional; procedure, shortened: as §3
[31] = test system: Clostridioides difficile; experiment: Antimicrobial activity against Clostridium difficile infected in patient assessed as resolving of diarrhea after 10 days at 100 […], po every 12 hrs for 10 days; type: functional; procedure, shortened: as §3
[32] = test system: Clostridioides difficile; experiment: Antimicrobial activity against Clostridium difficile infected in patient assessed as percentage of patient require no further treatment at 200 […], po every 12 hrs for 10 days; type: functional; procedure, shortened: as §4
[33] = test system: Clostridioides difficile; experiment: Antimicrobial activity against Clostridium difficile infected in patient assessed as complete relief of clostridium difficile associated diarrhea symptom in patient at 400 […], po every 12 hrs for 10 days; type: functional
[34] = Drug level in clostridium difficile infected patient feces at 200 […], po every 12 hrs for 10 days by RP-HPLC/MS; type: ADME, organism-based; design: route oral; settings: human, faeces, read-out: Activity; procedure, shortened: as §2
[35] = test system: Clostridioides difficile; experiment: Antimicrobial activity against Clostridium difficile infected in patient assessed as clinical failure at 200 […], po every 12 hrs for 10 days; type: functional; procedure, shortened: as §4
[36] = test system: Clostridioides difficile; experiment: Antimicrobial activity against Clostridium difficile infected in patient assessed as percentage of patient require further treatment at 200 […], po every 12 hrs for 10 days; type: functional; procedure, shortened: as §4
[37] = test system: Clostridioides difficile; experiment: Antimicrobial activity against Clostridium difficile infected in patient assessed as incomplete relief of clostridium difficile associated diarrhea symptom in patient at 200 […], po every 12 hrs for 10 days; type: functional

Cc1ncc([N+](=O)[O-])n1CCO [METRONIDAZOLE]
MIC90 [1]: 0.5 µg/mL (≈ 2.92 µM)

CN[C@H](CC(C)C)C(=O)N[C@H]1C(=O)N[C@@H](CC(N)=O)C(=O)N[C@H]2C(=O)N[C@H]3C(=O)N[C@H](C(=O)N[C@H](C(=O)O)c4cc(O)cc(O)c4-c4cc3ccc4O)[C@H](O)c3ccc(c(Cl)c3)Oc3cc2cc(c3O[C@@H]2O[C@H](CO)[C@@H](O)[C@H](O)[C@H]2O[C@H]2C[C@](C)(N)[C@H](O)[C@H](C)O2)Oc2ccc(cc2Cl)[C@H]1O [VANCOMYCIN]
MIC90 [1]: 2 µg/mL (≈ 1.38 µM)

CCc1c(Cl)c(O)c(Cl)c(O)c1C(=O)O[C@H]1[C@H](O)[C@H](OC)[C@H](OC/C2=C\C=C\C[C@H](O)/C(C)=C/[C@H](CC)[C@@H](O[C@@H]3OC(C)(C)[C@@H](O)[C@H](O)[C@@H]3O)/C(C)=C/C(C)=C/C[C@@H]([C@@H](C)O)OC2=O)O[C@@H]1C
Activity [2]: 402.3 ng/mL
Activity [3]: 393 µg/g
Activity [4]: 77.2 ng/mL
Activity [5]: 760 µg/g
Activity [6]: 430 µg/g
Activity [7]: 154.3 ng/mL

CCc1c(Cl)c(O)c(Cl)c(O)c1C(=O)O[C@H]1[C@H](O)[C@H](OC)[C@H](OC/C2=C\C=C\C[C@H](O)/C(C)=C/[C@H](CC)[C@@H](O[C@@H]3OC(C)(C)[C@@H](OC(=O)C(C)C)[C@H](O)[C@@H]3O)/C(C)=C/C(C)=C/C[C@@H]([C@@H](C)O)OC2=O)O[C@@H]1C [FIDAXOMICIN]
Activity [8]: 71%
Activity [9]: 6.3%
Activity [10]: 13.3%
Activity [11]: 80%
Activity [12]: 9.37e-05 mg/mL
concentration at 10 days [13]: 12.3 ng/mL
MIC90 [1]: 0.125 µg/mL (≈ 0.118 µM)
Activity [14]: 94%
Activity [15]: 31.3%
Activity [16]: 0%
concentration at 10 days [17]: 1.43e+06 ng/g
concentration at 10 days [18]: 84.9 ng/mL
Activity [19]: 50%
Activity [20]: 56.3%
Activity [21]: 13.3%
concentration at 10 days [22]: 256000 ng/g
Activity [23]: 14%
Activity [24]: 0%
Activity [25]: 37.5%
Activity [26]: 6%
Activity [27]: 0%
Activity [28]: 8.3%
Activity [29]: 12.5%
Activity [30]: 7%
Activity [31]: 14%
Activity [32]: 18.8%
Activity [33]: 86.7%
concentration at 10 days [34]: 442000 ng/g
Activity [35]: 13%
Activity [36]: 12.5%
Activity [37]: 37.5%
